The source made the active and inactive calls. No cut-off for these calls is given here.
Tests used:
[1] = tested on: enterovirus D68; assay: Antiviral activity against Enterovirus D68 infected in human RD cells assessed as inhibition of VP1 expression level incubated for 1.5 hrs by Western blot analysis; format: functional, organism-based; conditions: dose 0.1-10 µM, DDE = dose-dependent effect
Summary of the method: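 RD cells (8.0 × 10^4 per well) were grown for 24 h, then infected with EV-D68 at MOI 0.01 for 1.5 h with gradient-diluted compound or DMSO. Lysates were made at 12 hpi in RIPA buffer and run on 10% SDS-PAGE. Blots were probed with anti-EV-D68 VP1 and anti-tubulin antibodies, with HRP secondary and ECL detection.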

[2] = tested on: enterovirus D68; assay: Antiviral activity against Enterovirus D68 infected in human RD cells assessed as inhibition of VP1 expression level incubated for 12 hrs by Hoechst 33342 staining based immunofluorescence assay; format: functional, organism-based; conditions: dose 0.1-10 µM, DDE = dose-dependent effect
Summary of the method: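 RD cells were infected with EV-D68 at MOI 1 together with compound for 12 h. Cells were fixed in 4% formaldehyde for 30 min and permeabilized in 0.1% Triton X-100 for 30 min, then blocked with 5% bovine serum. Staining used rabbit anti-VP1 with an Alexa-546 secondary and 1 μM Hoechst33342 nuclear stain, imaged by fluorescence microscopy.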

[3] = tested on: enterovirus D68; assay: Antiviral activity against Enterovirus D68 infected in human RD cells assessed as inhibition of viral replication at 1 uM incubated for 1.5 hrs by crystal violet staining based plaque formation assay; format: functional, organism-based
Summary of the method: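 Overnight RD monolayers received serially diluted virus stock plus compound for 1.5 h. Supernatant was removed and cells were overlaid with 2× DMEM containing 2% low-melting agarose. At 72 hpi cells were fixed with 4% paraformaldehyde for 4 h at room temperature and stained with 1% crystal violet to count plaques.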

[4] = tested on: RD; assay: Cytotoxicity against human RD cells assessed as inhibition of cell viability by measuring ATP level incubated for 72 hrs by cell titer-glo luminescent cell viability assay; format: functional
Summary of the method: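 Uninfected RD cells seeded at 1.5 × 10^4/well and grown 24 h, then exposed to compound in 3-fold dilutions (0.01–200 μM), with DMSO as cell control. ATP read by CellTiter-Glo luminescence after 72 h; CC50 is the 50% cytotoxic concentration.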

[5] = Selectivity index, ratio of CC50 for human RD cells to EC50 for Enterovirus-D68 STL-2014-12 infected in human RD cells to; format: toxicity, cell-based; conditions: RD cells, read-out: Ratio CC50/EC50
Summary of the method: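 EC50 came from a CPE reduction assay. RD cells (1.5 × 10^4 per well, grown 24 h) were infected with 100 TCID50 of the named strain and given 3-fold dilutions from 0.01 to 200 μM. After 72 h at 37 °C, ATP was read by CellTiter-Glo and normalized to infected and uninfected controls. CC50 came from uninfected cells under the same dilutions, 72 h and ATP readout. SI = CC50/EC50.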

[6] = tested on: enterovirus D68; assay: Antiviral activity against Enterovirus-D68 STL-2014-12 infected in human RD cells assessed as reduction in virus induced cytopathic effect by measuring ATP level incubated for 72 hrs by cell titer-glo luminescent cell viability assay; format: functional, organism-based; conditions: Enterovirus D, STL-2014-12, RD, 72 h
Summary of the method: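 RD cells seeded at 1.5 × 10^4/well and grown 24 h, then given 100 TCID50 virus plus compound in 3-fold dilutions (0.01–200 μM). DMSO control. Incubated 37 °C for 72 h; ATP read by CellTiter-Glo luminescence and normalized to uninfected and infected controls. EC50 is the concentration giving 50% CPE reduction. Strains: STL-2014-12, US/KY/14-18953, US/MO/14-18947, Fermon.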

[7] = tested on: enterovirus D68; assay: Antiviral activity against Enterovirus-D68 infected in human HeLa cells assessed as reduction in virus induced cytopathic effect incubated for […] by plaque reduction assay; format: functional, organism-based; conditions: Enterovirus D

With `CCc1nc(-c2cnc3ccc(-c4ccc(N)cc4)cc3c2)no1` the Activity [1] was “Dde”, the Activity [2] was “Dde” and the Activity [3] was “Active”.

With `CCCCc1ccc(-c2ccc3ncc(C(=O)OCC)cc3c2)cc1` the CC50 [4] was > 7400 nM, the selectivity ratio [5] was > 9 and the EC50 [6] was 850 nM.

For `CCCCc1nc(-c2cnc3ccc(-c4ccc(N)cc4)cc3c2)no1`, the CC50 [4] was > 2500 nM, the selectivity ratio [5] was > 3 and the EC50 [6] was 710 nM.

With `CCc1nc(-c2cnc3ccc(-c4ccccc4N)cc3c2)no1` the CC50 [4] was 2350 nM, the selectivity ratio [5] was 9 and the EC50 [6] was 2350 nM.

With `COc1ccc(-c2ccc3ncc(-c4noc(C)n4)cc3c2)cc1` the CC50 [4] was > 66700 nM, the selectivity ratio [5] was > 131 and the EC50 [6] was 510 nM.

For `CCc1nc(-c2cnc3ccc(-c4ccc(N)c(Cl)c4)cc3c2)no1`, the CC50 [4] was > 7400 nM, the selectivity ratio [5] was > 12 and the EC50 [6] was 610 nM.

Work on `CCOC(=O)c1ccc(OCCC2CCN(c3ccc(C)nn3)CC2)cc1` [PIRODAVIR] yielded an EC50 [7] of 1610 nM.

For `CC(C)c1ccc(-c2ccc3ncc(-c4noc(C(F)(F)F)n4)cc3c2)cc1`, the CC50 [4] was > 200000 nM, the selectivity ratio [5] was > 39 and the EC50 [6] was 5080 nM.

With `CC(C)c1nc(-c2cnc3ccc(-c4ccc(N)cc4)cc3c2)no1` the CC50 [4] was > 800 nM, the selectivity ratio [5] was > 2 and the EC50 [6] was 400 nM.

With `CCc1nc(-c2cnc3ccc(-c4cccc(N)c4)cc3c2)no1` the CC50 [4] was > 7400 nM, the selectivity ratio [5] was > 44 and the EC50 [6] was 170 nM.

In the case of `CCOC(=O)c1cnc2ccc(-c3ccccc3)cc2c1`, the CC50 [4] is reported as > 7400 nM, the selectivity ratio [5] is reported as > 8 and the EC50 [6] is reported as 900 nM.

For `CCOC(=O)c1cnc2ccc(-c3ccc(C(C)C)cc3)cc2c1`, the CC50 [4] was > 7400 nM, the selectivity ratio [5] was > 2 and the EC50 [6] was 1050 nM.

In the case of `CCc1nc(-c2cnc3ccc(-c4ccccc4)cc3c2)no1`, the CC50 [4] is reported as > 7400 nM, the selectivity ratio [5] is reported as > 44 and the EC50 [6] is reported as 170 nM.

For `CC(C)(C)c1nc(-c2cnc3ccc(-c4ccc(N)cc4)cc3c2)no1`, the CC50 [4] was > 7400 nM, the selectivity ratio [5] was > 2 and the EC50 [6] was 4220 nM.

For `Cc1nc(-c2cnc3ccc(-c4ccccc4)cc3c2)no1`, the CC50 [4] was > 2500 nM, the selectivity ratio [5] was > 11 and the EC50 [6] was 220 nM.

With `CCCc1ccc(-c2ccc3ncc(-c4noc(C)n4)cc3c2)cc1` the CC50 [4] was > 7400 nM, the selectivity ratio [5] was > 10 and the EC50 [6] was 780 nM.

For `CCOC(=O)c1cnc2ccc(-c3ccc(N)cc3)cc2c1`, the CC50 [4] was > 7400 nM, the selectivity ratio [5] was > 16 and the EC50 [6] was 470 nM.

In the case of `Fc1ccc(-c2ccc3ncc(-c4noc(C(F)(F)F)n4)cc3c2)cc1`, the CC50 [4] is reported as > 7400 nM, the selectivity ratio [5] is reported as > 6 and the EC50 [6] is reported as 1220 nM.

In the case of `CCc1nc(-c2cnc3ccc(-c4ccc(NC(C)=O)cc4)cc3c2)no1`, the CC50 [4] is reported as > 7400 nM, the selectivity ratio [5] is reported as > 22 and the EC50 [6] is reported as 330 nM.

With `CCCc1nc(-c2cnc3ccc(-c4ccc(N)cc4)cc3c2)no1` the CC50 [4] was > 800 nM, the selectivity ratio [5] was > 2 and the EC50 [6] was 410 nM.

For `CCCc1ccc(-c2ccc3ncc(-c4noc(CC)n4)cc3c2)cc1`, the CC50 [4] was > 7400 nM, the selectivity ratio [5] was > 14 and the EC50 [6] was 530 nM.

In the case of `CCc1ccc(-c2ccc3ncc(-c4noc(CC)n4)cc3c2)cc1`, the CC50 [4] is reported as > 22200 nM, the selectivity ratio [5] is reported as > 38 and the EC50 [6] is reported as 590 nM.

With `CCc1nc(-c2cnc3ccc(-c4ccc(O)cc4)cc3c2)no1` the CC50 [4] was > 2500 nM, the selectivity ratio [5] was > 13 and the EC50 [6] was 190 nM.

In the case of `CCc1nc(-c2cnc3ccc(-c4ccc(N5CCOCC5)cc4)cc3c2)no1`, the CC50 [4] is reported as > 200000 nM, the selectivity ratio [5] is reported as > 17 and the EC50 [6] is reported as 11800 nM.
